Data on six compounds can be found in ChEMBL document CHEMBL1125085, “Synthesis and anticonvulsant activity of some new 2-substituted 3-aryl-4(3H)-quinazolinones” (J Med Chem, 1990).

Data set [1] relates to Mus musculus. The data set can be described thus: Subcutaneous metrazole (scMet) test was conducted after Injecting intraperitoneally at the time of peak anticonvulsant in phase II test. It counts as functional. A digest of the protocol: (§1)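 Phase II testing in male Carworth Farms no. 1 mice, ip dosing in 30% PEG 400 (0.01 mL/g). Groups of 8–16 mice received a range of doses, giving at least three points in 10–90% protection. ED50 with 95% confidence interval was fitted by probit analysis at the time of peak effect. scMet used pentylenetetrazol 85 mg/kg sc.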

The species entered for data set [2] is Mus musculus. The data set can be described thus: Time taken to reach peak activity was reported. The format is functional.
The species entered for data set [3] is Mus musculus. The data set can be described thus: Time taken to reach peak toxicity was reported. The format is organism-based. Conditions: in vivo.
Data set [4] in a line: (§2) Median toxic dose was measured at time of peak neurologic deficit. It counts as organism-based. As to conditions: mouse, in vivo. The procedure, abridged:
(§3)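 Mice dosed ip in 30% PEG 400. Minimal neurotoxicity was scored by rotorod at the time of peak neurologic deficit. Groups of 8–16 mice were used, with at least three points in the 10–90% range, and TD50 with 95% confidence interval was derived by probit analysis.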

Data set [5] can be described thus: Protective index is the ratio of TD50 and ED50 values obtained in the subcutaneous metrazole (scMet) test. The format is functional. The procedure, abridged: (§4)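 Protective index = TD50/ED50. Both values are medians from groups of 8–16 animals per dose, with at least three points in the 10–90% effect range, fitted by probit analysis. Each was taken at its own time of peak effect: seizure protection for ED50, neurologic deficit for TD50.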

Data set [6] relates to Mus musculus. The data set can be described thus: (§5) Subcutaneous metrazole (scMet) test was conducted and median effective dose was determined at the time of peak anticonvulsant and sedative effect. The format is functional. As to conditions: sc. The procedure, abridged:
(§6)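 Pentylenetetrazol (85 mg/kg in mice, 70 mg/kg in rats) was given subcutaneously in the posterior midline as a 0.5% solution. Compounds were in 30% PEG 400, dosed ip in male Carworth Farms no. 1 mice, or orally in mice and Sprague-Dawley rats. ED50 was read at time of peak effect, using groups of 8–16 animals and ≥3 doses giving 10–90% protection. Probit analysis gave 95% confidence intervals.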

Data set [7] deals with Mus musculus. Described as §5. The format is organism-based. As to conditions: in vivo. A digest of the protocol: as §6
For data set [8], the system named is Mus musculus. Briefly: MES test was performed after Injecting intraperitoneally at the time of peak anticonvulsant effect in phase II test. It counts as functional. Conditions: ip. The procedure, abridged:
as §1

For data set [9], the species on record is Mus musculus. The data set is described as §2. It counts as functional. The procedure, abridged: as §3
The nature of data set [10]: Protective index is the ratio of TD50 and ED50 values obtained in the maximal electroshock seizure (MES) test. The format is functional. The procedure, abridged: as §4
In general terms: The maximal electroshock test induces tonic seizures with an electrical stimulus.

Data set [11] can be described thus: Median toxic dose was measured at time of peak neurologic deficit. It counts as […]. A digest of the protocol: as §3
Data set [12] has as its system Mus musculus. The data set can be described thus: Subcutaneous metrazole (scMet) test was conducted and median effective dose was determined at the time of peak anticonvulsant and sedative effect. The format is […], organism-based. As to conditions: in vivo. The procedure, abridged:
as §6

Regarding `COc1ccccc1-n1c(CC(=O)c2ccncc2)nc2ccccc2c1=O`, the ED50 with Mus musculus [1] came out at 42 mg/kg. Besides, the TPE in the data set filed under Mus musculus [2] is 2 h; in the data set listed under Mus musculus [3], 0.5 h. For the same compound, in data set [4], the TD50 stood at 370 mg/kg. Also, the PI in [5] was 8.8.
`CCC1(c2ccccc2)C(=O)NC(=O)NC1=O` [PHENOBARBITAL] registered a median effective dose (ED50) in the data set on Mus musculus [6] of 13.2 mg/kg.
On to `CCC1(C)CC(=O)NC1=O` (configuration not stated) [ETHOSUXIMIDE], for which the ED50 with Mus musculus [7] worked out at 130.4 mg/kg.
In turn, `CCC1(c2ccccc2)C(=O)NCNC1=O` [PRIMIDONE] had an ED50 in the data set on Mus musculus [6] of 58.6 mg/kg.
Regarding `O=C(Cc1nc2ccccc2c(=O)n1-c1ccccc1F)c1ccncc1`, the ED50 was found to be 50 mg/kg in the data set with Mus musculus [1] and 196 mg/kg in the data set on Mus musculus [8]. The figures for the TPE in the data set filed under Mus musculus [2] and in the data set listed under Mus musculus [3] were 2 h and 1 h, respectively. In the data set filed under Mus musculus [9], the TD50 came out at 832 mg/kg. Besides, the PI is 4.2 in data set [10] and 16.6 in data set [5].
Regarding `Cc1ccccc1-n1c(C)nc2ccccc2c1=O` [METHAQUALONE], the TD50 in data set [11] was found to be 55 mg/kg. In the data set with Mus musculus [12], this compound registered a 50% effective dose (ED50) of 33.5 mg/kg.

For orientation: ED50 means the midpoint of the dose-response relation. Read a low ED50 as an effect at a small dose. For orientation: TD50 means the dose at which the toxic effect under study appears in half of the subjects. A lower TD50 goes with harm at a small dose.
